The results in this text go back to ChEMBL document CHEMBL5154720, “In silico screening-based discovery of novel covalent inhibitors of the SARS-CoV-2 3CL protease” (Eur J Med Chem, 2022).

Assay [1] has as its target Replicase polyprotein 1ab (Severe acute respiratory syndrome coronavirus 2) (UniProt P0DTD1). Briefly: Inhibition of SARS-CoV-2 3CL protease using MCA-AVLQSGFR-Lys(Dnp)-Lys-NH2 fluorogenic peptide as substrate incubated for 30 mins at 50 uM and measured by FRET assay relative to control. In outline:
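Recombinant SUMO-tag-cleaved 3CLpro (E. coli BL21(DE3), Ni-NTA, Q-Sepharose, size exclusion), 50 nM final, preincubated 30 min with compound in 50 mM Tris pH 7.3, 1 mM EDTA; reaction started with 20 μM final FRET substrate. Fluorescence 320/405 nm read every 30 s for 5 min; initial velocity relative to DMSO control. Mean ± SD of three independent experiments.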

Assay [2] concerns the target Replicase polyprotein 1ab (Severe acute respiratory syndrome coronavirus 2, UniProt P0DTD1). The experiment in a line: Inhibition of SARS-CoV-2 3CL protease using MCA-AVLQSGFR-Lys(Dnp)-Lys-NH2 fluorogenic peptide as substrate incubated for 30 mins and measured by FRET assay.

Consider `Cc1cccc(C)c1NC(=O)CSc1nc2c(cc1C#N)C(=O)CCC2`, for which the inhibition (commonly the relative decrease from the control value, in per cent) in assay [1] is 15.2%.
As for `O=C(CC1C(=O)NCCN1C(=O)CCl)Nc1cccc(Cl)c1` (stereo unspecified), in assay [1], the inhibition turned out to be 87.6%. In addition, the IC50 (commonly the concentration at which inhibition is half-maximal) in assay [2] was found to be 8.5 µM.
As to `Cn1c(CN2CCC(C(N)=O)CC2)c(C#N)c2ccccc21`, the inhibition in assay [1] turned out to be 24.1%.
`NS(=O)(=O)c1ccc(NC(=O)C(=O)c2ccc[nH]2)cc1` displayed an inhibition in assay [1] of 31.4%.
Molecule `CN(C(=O)CN1CC(C=O)c2ccccc21)c1ccccc1` (stereo unspecified) displayed an inhibition in assay [1] of 32.6%.
Molecule `NC(=O)CN1C(=O)C(O)(CC(=O)/C=C\c2ccc3c(c2)OCO3)c2ccccc21` (stereo unspecified) came in with an inhibition in assay [1] of 55.2%. In assay [2], this molecule returned a concentration for half-maximal inhibition (IC50) of 36.1 µM.
In assay [1], `CC1=C(C#N)C(=O)N(CCCO)C(=O)/C1=N\Nc1ccc(Br)cc1C(=O)O` yielded an inhibition of 65.5%. Half-maximal inhibition in assay [2] (IC50) required 19.1 µM.
`O=C(/C=C/c1cn(CC(O)CN2CCOCC2)c2ccccc12)c1cccs1` (stereo unspecified): the inhibition in assay [1] came to 22.3%.
